Screening data deposited in PubChem BioAssay by several laboratories.
STAT1 inh – inhibitors of IFN-gamma induced STAT1 signaling. NIH 3T3 STAT1-luciferase reporter, luminescence. inhibition, % at 5.5 µM. 0.35% of 200,000 active. AID 920;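 active = inhibition above a set limit, the mean inhibition across all tested compounds plus 3 SD, cut at about 34% in these data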;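 also: 0% = IFN-gamma with DMSO and 100% = IFN-gamma with 300 µM nifuroxazide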
Pf gametocyte – P. falciparum stage V gametocyte viability inhibition; 0.065% of 150,000 active; AID 743093; inhibition, % at 10.9 µM; P. falciparum stage V gametocytes, ATP luminescence, 24 h;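 active = inhibition above the mean plus 3 SD of compounds within the control limits, set per campaign, cut at about 38% in these data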;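 also: 0% = DMSO wells and 100% = medium only without gametocytes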
APP 5'UTR act – activates APP 5'UTR luciferase reporter | SH-SY5Y APP 5'UTR luciferase reporter, luminescence; zero percent = DMSO vehicle wells | activation, % at 2 µM | 1% of 190,000 active | AID 1276;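 active = activation above a set limit, based on mean plus 3 SD of controls, cut at about 140% in these data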
NF-kB expr up – compounds increasing NF-kB expression in human neuronal cells | NF-kB reporter expression; stronger effect = higher value | 1.6% of 190,000 active | fold change at 12.5 µM; in the data active = fold change above about 3.3
STAT1 act – STAT1 signaling activation; activation (% of control), % at 5.5 µM; 2.6% of 200,000 active; AID 932; NIH 3T3 STAT1-luciferase reporter, IFN-gamma, luminescence; 100% = IFN-gamma alone, no compound;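 active = activation above the screen-wide mean activation plus 3 SD, cut at about 130% in these data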;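 also: raw ratio to IFN-gamma control signal so 100% means no change and 0% no light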
STAT3 activator – increases IL-6 driven STAT3 reporter signal | activation (% of control), % at 5.6 µM | 0.91% of 190,000 active | U3A cells, IL-6 STAT3-luciferase reporter, luminescence; 100% = signal with IL-6 EC80 alone | AID 871;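 active = activation above the screen-wide mean of compound activation plus 3 SD, cut at about 130% in these data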;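 also: 0% = background luminescence of wells with medium and substrate only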
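System – human U3A cells carrying STAT3-luciferase construct · Probe or stimulus – Interleukin-6, 33 ng/mL · Schedule – compound 1 h, then IL-6 6 h at 37 °C · Signal – luminescence from STAT3-driven luciferase reporter · Evaluation – percent of IL-6-only median luminescence · Benchmarks – IL-6-only high control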
Starred values were filed as active, the others as inactive; · = not tested or not shown. Sampled rows, rich in hits. Any-hit rate of the full collection: about 3.9%.

SMILES | STAT1 inh | Pf gametocyte | APP 5'UTR act | NF-kB expr up | STAT1 act | STAT3 activator
COc1ccccc1NC(=O)c1ccc(-c2ccccc2[N+](=O)[O-])o1 | -55.8 | -9.0 | 45.7 | 1.9 | 149.7* | 90.8
O=C(Nc1cc(S(=O)(=O)N2CCCCC2)ccc1N1CCCCC1)c1ccncc1 | · | -5.4 | · | · | · | ·
O=C(Nc1ccc2ccccc2c1)c1cccnc1 | -40.7 | 9.3 | 125.4 | 5.01* | 137.0* | 93.9
C=Cn1ccnc1CC(O)c1ccc(OC)cc1 (stereo not given) | · | -16.4 | · | · | · | ·
COc1ccc(/C=C(\C#N)C(=O)OCC(=O)Nc2ccc(-c3nc4ccc(C)cc4s3)cc2)cc1 | -15.2 | -0.4 | 184.5* | 4.5* | 114.9 | 65.1
Clc1ccc(-c2csc(Nc3ccccc3)[n+]2Cc2ccco2)c(Cl)c1 | -43.0 | 9.1 | 37.9 | 0.96 | 140.4* | 103.0
Cn1c(CNc2ccccc2)nc2ccccc21 | -35.7 | · | 79.4 | 2.85 | 132.3* | 110.5
CC1CCC(N2CCNCC2)CC1 (stereo not given) | -11.1 | -14.7 | 24.8 | 1.1 | 108.2 | 98.3
CC(=O)c1sc(NC(=O)C=C(C)C)nc1C | -5.8 | -23.4 | 12.8 | 1.9 | 105.4 | 96.4
COC(=O)c1cnc(N2CCCN(S(=O)(=O)c3ccc(C(F)(F)F)cc3)CC2)nc1C(F)(F)F | · | 11.9 | · | · | · | ·
Brc1ccc(-c2nnc(Cc3ccccc3)o2)cc1 | · | -5.3 | · | · | · | ·
Cc1ccc(NC(=O)CCCSc2nc3ccccc3[nH]2)cc1 | 4.5 | 5.9 | 13.4 | 1.09 | 95.3 | 102.6
c1csc(CSc2nnc3sc4ccccc4n23)c1 | -35.4 | 5.3 | 43.3 | 2.74 | 132.5* | 114.2
COc1ccc(-c2nnc(SCC(=O)c3ccc[nH]3)o2)cc1 | -6.4 | -14.4 | 94.2 | 4.7* | 105.9 | 78.8
CC(C)C(=O)Nc1cccc(NC(=O)c2cc3ccccc3o2)c1 | -30.9 | 19.2 | 36.0 | 1.54 | 130.5* | 93.6
CCN(CC)S(=O)(=O)c1cc(C(=O)NC2CCCCC2)ccc1C | -30.3 | -23.0 | 106.5 | 1.99 | 129.0* | 102.5
CN(C(=O)CSc1ncnc2sccc12)c1c(N)n(Cc2ccccc2)c(=O)[nH]c1=O | · | 6.3 | · | · | · | ·
Cn1cc(S(=O)(=O)Oc2ccccc2)c(=O)n(C)c1=O | 8.2 | -5.9 | 1.8 | · | 91.1 | 97.1
CC(=O)N1CCC(N(CCN2CCOCC2)C(=S)Nc2ccc(C)c(C)c2)CC1 | 6.4 | 14.2 | -1.8 | 1.19 | 93.1 | 88.2
COc1ccc(-c2nc3ccccc3o2)cc1OC | · | 0.1 | · | · | · | ·
Cc1cc(C(=O)N/N=C/c2ccc3c(c2)OCO3)c(C)o1 | -16.1 | -6.4 | 21.4 | 1.72 | 112.8 | 98.8
Cc1ccc(CNc2ccc3c(c2)ncn3C(C)C)cc1 | · | -3.0 | · | · | · | ·
COc1ccc(C=O)cc1Oc1nc(Cl)ncc1F | 9.9 | 11.6 | 7.2 | 1.16 | 90.6 | 106.7
CC(C)Cc1ccc(/C=C/C(=O)N2CCOCC2)cc1 | -49.0 | · | 100.9 | 3.79* | 145.5* | 111.3
CCOC(=O)c1sc(-c2ccccc2)nc1C | -41.7 | 14.1 | 40.9 | 1.39 | 134.9* | 104.3
SMILES | STAT1 inh | Pf gametocyte | APP 5'UTR act | NF-kB expr up | STAT1 act | STAT3 activator
Cc1ccc(C(=O)Nc2ncc(Cc3ccccc3)s2)o1 | -22.6 | 14.4 | 205.3* | 1.31 | 120.7 | 72.5
CC(C)C(=O)Nc1ncc(Cc2ccccc2Cl)s1 | 6.7 | 17.1 | -15.0 | 1.78 | 92.1 | 93.8
Cc1cc(C)c2c3c(sc2n1)C(=O)N(c1ccccc1)CC(=O)N3 | · | 5.2 | · | · | · | ·
CCc1ccc2oc(-c3ccc(OC)cc3)cc(=Nc3cccc(C(=O)O)c3)c2c1 | 11.5 | 27.0 | 203.9* | 7.19* | 88.4 | 79.3
CC(=O)c1ccc(NC(=O)Nc2ccccc2)cc1 | -23.2 | · | 138.4* | 3.6* | 121.3 | 75.3
CC1=CC(=O)C=C(C)C1=NOc1ccccc1[N+](=O)[O-] | 5.1 | -6.0 | -26.4 | 3.7* | 94.8 | 105.6
COc1cccc(N2CCN(c3cnc4ccccc4n3)CC2)c1 | -40.7 | 17.2 | 41.0 | 1.06 | 134.4* | 94.9
Cc1nc(NC(=O)/C=C/c2ccco2)sc1C | -49.2 | · | 96.3 | 2.3 | 143.5* | 63.8
CC1=NN(C(=O)c2ccco2)C(O)(c2ccccc2)C1 (stereo not given) | · | 18.4 | · | · | · | ·
N#Cc1cnc2sc3ccccc3n2c1=N | -33.0 | 1.6 | -6.7 | 3.21 | 130.4* | 103.6
CCCC(=O)NC(c1ccc(OC)cc1)c1ccc2cccnc2c1O (stereo not given) | 3.9 | -9.7 | -81.6 | 1.81 | 94.7 | 86.2
CN(C)c1ccc(N=Nc2nc3ccccc3n2C)cc1 | · | 48.5* | · | · | · | ·
CC(=O)Nc1ccc2oc(-c3cc(F)c(F)cc3Cl)nc2c1 | -36.6 | -20.1 | 32.8 | 6.1* | 147.6* | 62.6
O=C(Oc1ccccc1/C=C\C(=O)c1cc2ccccc2o1)c1ccccc1 | 16.0 | 1.4 | 163.0* | 5.7* | 85.8 | 106.9
Cc1ccnc(N(C(=O)c2cccs2)C(=O)c2cccs2)c1 | -29.8 | · | 67.9 | 2.29 | 127.5 | 99.2
Cc1nc(-c2ccc(S(=O)(=O)Oc3ccccc3Cl)s2)cs1 | · | -41.6 | · | · | · | ·
CCN1CCN(c2ccc(NC(=O)c3ccc(F)cc3)cc2Cl)CC1 | -16.8 | · | 27.4 | 1.59 | 113.3 | 98.6
C=CCC[C@@H](Cc1ccc(F)cc1)C(=O)OC[C@@H]1CCCN1C(=O)[C@@H](CC=C)CC(=O)N[C@@H](CO)Cc1ccccc1 | · | 5.2 | · | · | · | ·
COc1ccc(N2CCN(c3cnc4ccccc4n3)CC2)cc1 | -38.1 | -6.7 | 65.2 | 2.25 | 132.9* | 101.3
COc1ccc(CCN(C)C2CCCN(C(=O)CCC(F)(F)F)C2)cc1OC (stereo not given) | · | 16.3 | · | · | · | ·
Cc1ccc2nc(/C(C#N)=C\c3ccc(N4CCOCC4)o3)[nH]c2c1 | -50.4 | -0.3 | 120.9 | 2.53 | 145.3* | 89.3
CC(CN1CCOCC1)OC(=O)c1ccc2c(c1)OCCO2 (stereo not given) | -41.9 | · | 32.9 | 2.05 | 137.5* | 122.2
N#CCN1CCN(CC(=O)c2ccc(Br)cc2)CC1 | · | 1.3 | · | · | · | ·
COc1ccccc1C(=O)NNC(=O)c1cccc(Cl)c1 | -31.4 | -5.1 | 141.7* | 3.62* | 127.2 | 83.9
Cc1cccc(Nc2ccncc2S(N)(=O)=O)c1 | · | 12.2 | · | · | · | ·
CN(C)c1ccc(/C=N\NC(=O)c2csnn2)cc1 | -13.8 | 24.0 | 8.9 | 3.39* | 112.4 | 71.8
